From PubChem
Only some compounds are listed: those with a hit (about 0.83% of all), similar ones and a draw of the others.
RGS7-Gao – regulators of human RGS7-Galphao interaction. binding response (% of control), % at 10 µM. Multiplexed bead flow cytometry, RGS7-Galphao binding; actives lie on both sides. P09471. hit rate 0.35% among 220,000; in the data active means binding response below about 49% or above about 150%; inconclusive means no clear call, values can overlap the other calls; inactive means in between;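 further: fluorescent Galphao held in activated GDP-AlF4 state binding bead-coupled RGS7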
ABCG2 block – human ABCG2 inhibition, ABCB1 as counter-screen. IgMXP3 cells, JC-1 efflux, flow cytometry. inhibition, % at 6.6 µM. hit rate 0.1% among 190,000. AID 1325;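 active means inhibition above 80%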;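 further: 0% = DMSO and 100% = nicardipine control wells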
Target sequence (Q9UNQ0 whole entry, looked up): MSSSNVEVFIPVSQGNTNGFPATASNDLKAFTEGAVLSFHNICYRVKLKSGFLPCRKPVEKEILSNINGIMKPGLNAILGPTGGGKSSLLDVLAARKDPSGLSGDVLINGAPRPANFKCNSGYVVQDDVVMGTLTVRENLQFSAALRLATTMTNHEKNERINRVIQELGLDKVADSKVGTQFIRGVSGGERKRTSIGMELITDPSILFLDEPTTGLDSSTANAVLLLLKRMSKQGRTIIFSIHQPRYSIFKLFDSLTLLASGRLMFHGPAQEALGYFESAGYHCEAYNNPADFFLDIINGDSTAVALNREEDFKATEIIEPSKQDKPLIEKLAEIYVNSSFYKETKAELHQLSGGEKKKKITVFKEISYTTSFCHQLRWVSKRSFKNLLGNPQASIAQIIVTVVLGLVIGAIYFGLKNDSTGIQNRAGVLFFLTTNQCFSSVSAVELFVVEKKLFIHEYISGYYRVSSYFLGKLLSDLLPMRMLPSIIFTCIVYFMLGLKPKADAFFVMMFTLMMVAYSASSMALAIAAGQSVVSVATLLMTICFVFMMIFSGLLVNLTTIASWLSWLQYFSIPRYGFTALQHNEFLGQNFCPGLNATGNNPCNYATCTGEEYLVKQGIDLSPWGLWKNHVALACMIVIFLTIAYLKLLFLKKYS
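Assay system – ABCG2 IgMXP3 and barcoded ABCB1 CCRF-Adr cell mix · Input – 3 million cells/mL in well · Reagent – JC-1 fluorescent substrate · Compound – single test compound dose, 6.6 µM final · Timing – 10 min exposure at 25 °C with rotation, no wash · Detection – flow cytometry of retained JC-1 fluorescence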
RGS16-Gao – regulators of human RGS16-Galphao interaction; O15492+P09471; bead-based flow cytometry RGS16-Galphao binding, fluorescence; actives lie on both sides; binding response (% of control), % at 10 µM; hit rate 0.38% among 220,000; AID 1441;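 further: Galphao activated by GDP with aluminum fluoride before binding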
RGS4-Gao reg – modulates binding of RGS4 to human Galphao; P09471; Multiplexed bead flow cytometry; actives lie on both sides; binding response (% of control), % at 10 µM; hit rate 0.33% among 220,000; AID 1415; in the data active means binding response below about 49% or above about 150%; inactive means in between;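 further: fluorescent Galphao activated with aluminum fluoride binding bead-coupled RGS4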
RGS8-Gao reg – modulates binding of RGS8 to human Galphao | P09471 | multiplexed bead flow cytometry; actives lie on both sides | response (percent of control binding), % at 10 µM | hit rate 0.34% among 220,000 | AID 1423; in the data active means response below about 60% or above about 140%; inactive means in between;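 further: Galphao activated as the GDP aluminium fluoride complex binding bead-coupled RGS8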
ABCB1 inh – human ABCB1 inhibition, ABCG2 as counter-screen. P08183. hit rate 0.067% among 190,000. CCRF-Adr cells, JC-1 efflux, flow cytometry. inhibition, % at 6.6 µM; in the data active means inhibition above about 40%;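 further: 0% = vehicle and 100% = reference inhibitor; higher value means more JC-1 retained so stronger ABCB1 efflux block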
RGS-Gao – modulates binding between human RGS4 and Galphao; AID 1504; shares compounds with RGS16-Gao; RGS4–Galpha-o binding response, % at 10 µM; hit rate 99% among 1,600; multiplexed bead flow cytometry, RGS–Galpha-o binding;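 further: fluorescently labeled Galpha-o bound to GDP with aluminium fluoride binding biotinylated RGS beads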
Biotin-avidin – biotin-avidin bead binding disruption counter-screen; shares compounds with RGS16-Gao; streptavidin beads, fluorescein-biotin binding, flow cytometry; inhibition, % at 10 µM; 1,700 tested, under 10 active;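 active means inhibition above 50%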;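 further: median green fluorescence of gated singlet beads compared with DMSO control wells; 0% = DMSO wells and 100% = complete loss of bead fluorescence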
RGS8-Gao confirm – RGS8-Galphao interaction regulation, single point confirmation. shares compounds with RGS16-Gao. hit rate 3% among 1,700. binding response (% of control), % at 10 µM. bead-based flow cytometry RGS8-Galphao binding, fluorescence; actives lie on both sides; in the data active means binding response below about 72% or above about 130%; inactive means in between;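 further: Galphao activated as GDP AlF4 complex before binding bead RGS8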
RGS7-Gao confirm – confirmation of regulators of human RGS7-Galphao interaction | shares compounds with RGS16-Gao | bead-based flow cytometry RGS7-Galphao binding; actives lie on both sides | response (percent of control binding), % at 10 µM | hit rate 7.8% among 1,700 | AID 1837; in the data active means response below about 75% or above about 130%; inactive means in between;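 further: fluorescent Galphao activated with GDP and aluminum fluoride binding bead-coupled RGS7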
RGS16-Gao single – RGS16-Galphao interaction regulation, single point confirmation; shares compounds with RGS16-Gao; bead-based flow cytometry, RGS16-Galphao binding; actives lie on both sides; response (% of control binding), % at 10 µM; hit rate 4% among 1,700; AID 1838; in the data active means response below about 74% or above about 130%; inactive means in between;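 further: Galphao activated as the GDP aluminium fluoride complex binding bead-coupled RGS16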
RGS4-Gao confirm – confirmation of regulators of human RGS4-Galphao interaction; RGS4-Galphao binding, multiplexed bead flow cytometry; actives lie on both sides; AID 1840; binding response (% of control), % at 10 µM; hit rate 4% among 1,700; shares compounds with RGS16-Gao; in the data active means binding response below about 74% or above about 130%; inactive means in between
RGS19-Gao conf – confirmation of regulators of human RGS19-Galphao interaction; shares compounds with RGS16-Gao; bead-based flow cytometry RGS19-Galphao binding; actives lie on both sides; response (percent of control binding), % at 10 µM; hit rate 5% among 1,700; AID 1841; in the data active means response below about 50% or above about 160%; inactive means in between;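 further: 100% = no compound control and 0% = blank background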
* = called active by the depositor; i = inactive; ? = inconclusive; nt = no result given; [ ] = dose if it differs, or a comment. Unless noted, how the calls were made is not given here.

SMILES	RGS7-Gao	ABCG2 block	RGS16-Gao	RGS4-Gao reg	RGS8-Gao reg	ABCB1 inh	RGS-Gao	Biotin-avidin	RGS8-Gao confirm	RGS7-Gao confirm	RGS16-Gao single	RGS4-Gao confirm	RGS19-Gao conf
CC(C)Oc1ccc(Cc2cnc(N)nc2N)cc1	132	0	i	137	163*[activator]	0	137*	0	104	103	102	104	100
CN(C(=S)Nc1ccc(Oc2ccccc2)cc1)C1CCCCC1	85	-6	14*	87	72	-2	87*	0	100	98	100	101	99
O=C(c1ccc(S(=O)(=O)N2CCOCC2)cc1)N1CCN(S(=O)(=O)c2ccc(Cl)s2)CC1	?	nt	105	108	104	nt	nt	nt	nt	nt	nt	nt	nt
COCCNC(=O)Cn1nc(-c2ccccc2OC)ccc1=O	133	2	383	133	158*[activator]	0	133*	1	107	82	104	91	56
CSCC[C@H](NC(=O)COc1ccc(Cl)cc1)c1nc2ccccc2[nH]1	108	12	203*[activator]	112	124	4	112*	-3	102	98	98	99	108
CCCc1cc(=O)[nH]c(SCC(=O)N2CCN(c3ccc(F)cc3)CC2)n1	104	5	107	106	107	1	nt	nt	nt	nt	nt	nt	nt
CCc1cc2c(=O)[nH]c(Cc3ccc(OC)cc3)nc2s1	87	13	16*	89	76	6	89*	2	100	105	102	103	93
CC1=NNC(=O)C1CC(=O)N/N=C(\C)c1cccs1 (stereo not given)	89	10	94	91	95	-1	nt	nt	nt	nt	nt	nt	nt
CCOC(=O)C1=C(O)/C(=C\c2cc(C)n(-c3ccc(F)cc3)c2C)N=C1C	95	7	100	101	100	1	nt	nt	nt	nt	nt	nt	nt
CCCS(=O)(=O)N1CCN(C(=O)c2cccnc2)CC1	48*	3	73	57	68	0	57*	nt	nt	nt	nt	nt	nt
COc1ccc(/C=C\C(=O)NCc2ccc3c(c2)cc(C)n3C)cc1OC	79	8	23*	79	71	2	79*	nt	nt	nt	nt	nt	nt
Cc1cc(C(=O)Oc2cccnc2)ccc1[N+](=O)[O-]	104	18	25*	91	76	2	91*	-1	103	107	104	102	100
Cc1ccc(CCN2CC(C(=O)NCCCN3CCOCC3)CC2=O)cc1 (stereo not given)	85	1	82	79	98	0	nt	nt	nt	nt	nt	nt	nt
CCn1c(C(=O)N2CCCC(C(=O)NCCCc3ccccc3)C2)cc2sccc21 (stereo not given)	103	11	112	102	104	3	nt	nt	nt	nt	nt	nt	nt
Cc1cccc(C)c1NC(=O)CSC(=O)c1sc2ccccc2c1Cl	?	nt	-2.1*	-6.1*	22*	nt	nt	-1	99	97	97	100	92
